Most compounds without a hit are left out; they make up all but 4.1% or so of the library.
hERG rescue: shields human hERG channel from block by proarrhythmic agents; activation (rescue from dofetilide block), less the hit threshold, % at 10 µM; CHO-hERG, FluxOR thallium flux, dofetilide IC70 present; AID 1511; Q12809; 0.51% of 310,000 active;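 active means activation above the mean of controls blocked by dofetilide plus 5 SD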;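 further: thallium influx through hERG after potassium depolarization seen as dye fluorescence rise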
KCNQ1 pot: human KCNQ1 channel potentiation or activation | P51787 | CHO-K1 KCNQ1, thallium flux FluxOR fluorescence; active compounds read high | B-score at 10 µM | 0.35% of 310,000 active;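 active means fluorescence ratio B-score, a plate-corrected score, at least three library SD, with initial intensity B-score within 5 SD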
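Medium – assay buffer, equal DMSO in all wells · Material – CHO-K1 cell line with stable KCNQ1 potassium channel expression · Signal – kinetic FluxOR thallium fluorescence, 10-s 1-Hz baseline, 110-s post-stimulus read · Compound – single concentration per compound, DMSO matched to controls · Schedule – 37 °C overnight plating, 90-min dark dye load, 20-min compound pretreatment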
KCNK9 block: blocks the human KCNK9 two-pore domain potassium channel. AID 488922. Q9NPC2. HEK293 KCNK9, FluxOR thallium flux fluorescence; active compounds read low. B-score at 10 µM. 1.2% of 310,000 active;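 active means ratio B-score over 3 SD below the library mean, with starting fluorescence within 5 SD of its mean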;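 further: negative B-score means less thallium flux so channel inhibition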
KCNQ1 inh: human KCNQ1 channel inhibition. B-score at 10 µM. 1.3% of 310,000 active. P51787. CHO-K1 KCNQ1, FluxOR thallium flux fluorescence; active compounds read high;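 active means compounds whose thallium flux B-score, printed positive for inhibition, exceeds three library SD while starting fluorescence stays within three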;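 further: channel opened by potassium depolarization with thallium stimulus after 20 min compound exposure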
KCC2 mod: KCC2 (human) Cl- transport modulation; KCC2 cells, thallium flux FluoZin-2 fluorescence; B-score of Tl+ flux slope (higher = more flux/activation; lower = inhibition) at 10 µM; 2.2% of 190,000 active; AID 1456;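 active means thallium flux slope and its plate-corrected score both differing from the plate sample mean at a set confidence after two filtering rounds, in either direction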;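 further: slope of fluorescence scaled to starting intensity during 10 to 20 s after thallium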
Target sequence (Q9H2X9 whole entry, looked up): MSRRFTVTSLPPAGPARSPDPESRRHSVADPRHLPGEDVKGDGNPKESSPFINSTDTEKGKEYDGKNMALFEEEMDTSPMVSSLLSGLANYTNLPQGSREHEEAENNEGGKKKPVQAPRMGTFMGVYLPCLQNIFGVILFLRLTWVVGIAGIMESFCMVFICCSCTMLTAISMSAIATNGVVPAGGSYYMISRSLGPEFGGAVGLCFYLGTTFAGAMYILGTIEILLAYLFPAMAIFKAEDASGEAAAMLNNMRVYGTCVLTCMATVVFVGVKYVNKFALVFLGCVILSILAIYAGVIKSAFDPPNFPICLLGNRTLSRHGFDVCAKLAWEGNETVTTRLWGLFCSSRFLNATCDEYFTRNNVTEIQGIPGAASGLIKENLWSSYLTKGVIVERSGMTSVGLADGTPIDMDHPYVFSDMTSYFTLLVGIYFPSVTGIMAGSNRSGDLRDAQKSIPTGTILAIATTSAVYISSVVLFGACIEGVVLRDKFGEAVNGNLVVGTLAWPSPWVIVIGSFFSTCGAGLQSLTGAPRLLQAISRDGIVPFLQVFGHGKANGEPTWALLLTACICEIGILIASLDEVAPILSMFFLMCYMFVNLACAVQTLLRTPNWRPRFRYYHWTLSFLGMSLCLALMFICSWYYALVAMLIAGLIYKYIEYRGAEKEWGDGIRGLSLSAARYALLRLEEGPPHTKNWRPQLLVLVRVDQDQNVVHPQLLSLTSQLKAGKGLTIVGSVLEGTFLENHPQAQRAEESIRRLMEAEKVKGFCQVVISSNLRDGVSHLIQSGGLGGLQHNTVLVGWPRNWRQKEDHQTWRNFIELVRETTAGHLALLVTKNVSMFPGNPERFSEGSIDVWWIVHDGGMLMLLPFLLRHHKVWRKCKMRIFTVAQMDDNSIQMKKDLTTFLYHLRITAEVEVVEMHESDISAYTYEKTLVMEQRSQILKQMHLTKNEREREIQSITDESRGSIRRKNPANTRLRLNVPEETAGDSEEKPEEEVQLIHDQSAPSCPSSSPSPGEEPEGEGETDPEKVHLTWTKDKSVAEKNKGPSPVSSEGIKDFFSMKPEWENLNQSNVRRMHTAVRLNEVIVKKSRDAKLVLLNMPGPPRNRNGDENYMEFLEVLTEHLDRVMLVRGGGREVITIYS
KCNK3 inh: human KCNK3 channel inhibition, primary screen; O14649; CHO-KCNK3 thallium flux, FluxOR fluorescence; active compounds read low; B-score at 10 µM; 0.84% of 340,000 active; AID 602410;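 active means B-score under library mean minus 4 SD, starting fluorescence ratio at most library mean plus 5 SD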;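 further: more negative B-score means stronger inhibition of thallium flux through KCNK3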
KCC2 secondary: confirmation of human KCC2 transport modulators. shares compounds with KCC2 mod. 15% of 3,700 active. normalised thallium flux (F/F0 slope) at 10 µM. HEK293-KCC2, thallium flux, FluoZin2 fluorescence; active compounds read high;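 active means thallium flux slope above the same plate's solvent-only control mean plus 3 SD; inconclusive means the two replicate wells disagree; inactive means no significant difference from solvent-only control wells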
KCC2 bumet counter: bumetanide-insensitive thallium flux in KCC2 cells with ouabain, counter-screen; 49% of 3,700 active; shares compounds with KCC2 mod; normalized thallium flux at 10 µM; HEK293-KCC2 + bumetanide/ouabain, thallium flux FluoZin2; active compounds read high;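 active means thallium entry rate above the same plate's blocked-transporter control wells by more than 3 SD; inconclusive means the two repeat wells disagree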;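 further: raw slope of fluorescence over initial fluorescence between 10 and 20 s after thallium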
KCC2 secondary2: KCC2 (human) modulation, second secondary assay; normalized thallium flux at 10 µM; AID 1715; HEK293-KCC2, thallium flux FluoZin2 fluorescence; actives lie on both sides; F/F0 rise rate, 10–20 s post-thallium; 23% of 3,700 active; shares compounds with KCC2 mod;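 active means thallium flux slope more than 3 SD above or below the plate's solvent-only control mean, mostly below; inconclusive means the two repeat wells disagreed; inactive means no significant shift from solvent-only controls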;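 further: raw slope with 0.1% DMSO as baseline and bumetanide as block control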
HEK counter1: counter-screen for KCC2 modulators: effect in parental HEK293 cells | AID 1716 | shares compounds with KCC2 mod | thallium flux FluoZin2, ouabain; baseline-ratio fluorescence slope, 10–20 s after thallium | thallium flux rate (normalised fluorescence) at 10 µM | 46% of 3,700 active;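 active means thallium flux rate significantly above the same plate's solvent-only control wells, beyond their mean plus 3 SD; inconclusive means the two replicate wells gave conflicting results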
KCC2 ouabain: modulates human KCC2 on retest with ouabain; shares compounds with KCC2 mod; AID 1717; raw Tl+ flux slope (below DMSO = inhibition, above = activation) at 10 µM; 48% of 3,700 active; HEK293-KCC2, thallium flux FluoZin2 fluorescence; bidirectional: low = inhibitor, high = activator;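 active means thallium flux slope beyond 3 SD from same-plate DMSO control mean in most replicates, usually higher, sometimes lower; inconclusive means repeat tests gave conflicting results; inactive means no significant difference from controls in most replicates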;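 further: slope of initial-normalized fluorescence between seconds 10 and 20 after thallium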
HEK293 Tl flux2: counter-screen for KCC2 modulators: effect in parental HEK293 cells; 33% of 3,700 active; shares compounds with KCC2 mod; thallium flux FluoZin-2 fluorescence slope; thallium flux slope at 10 µM; AID 1718;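 active means thallium flux slope above the same plate's solvent-control mean plus 3 SD in both duplicate wells; inconclusive means duplicate wells that disagreed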;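 further: run without ouabain in cells lacking the KCC2 cotransporter; slope of fluorescence scaled to its starting value between 10 and 20 s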
KCNK9 block conf: human KCNK9 inhibitor confirmation; shares compounds with KCNK9 block; HEK293 KCNK9 cells, FluxOR thallium flux fluorescence; inhibition, % at 10 µM; 43% of 4,900 active;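 active means thallium signal inhibited by more than 5 SD of the compound-free buffer control wells, on both duplicate plates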;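 further: 0% = assay buffer control wells without compound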
Kir21 sel: selectivity of KCNK9 modulators against mouse Kir2.1; shares compounds with KCNK9 block; AID 492993; 4% of 4,900 active; inhibition, % at 10 µM; Kir2.1 cells, FluxOR thallium flux fluorescence;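 active means thallium signal drop more than 5 SD beyond the mean of the no-compound control wells, seen in both duplicate plates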;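 further: signal is fluorescence rise after thallium addition divided by baseline fluorescence; plate controls were assay buffer only for no effect and full block by chlorpromazine control for full effect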
HEK293 Tl ctr: non-induced cell nonspecific activity of KCNK9 modulators | shares compounds with KCNK9 block | non-induced KCNK9-HEK293, FluxOR thallium flux | inhibition, % at 10 µM | 40% of 4,900 active;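 active means thallium signal drop beyond 5 SD of the untreated control mean, on both duplicate plates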;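 further: plate controls were buffer only IC0 wells for no effect and SID17386958 at its maximal inhibitory level for full effect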
An asterisk follows results filed as active; i = inactive; ? = inconclusive; · = no result shown.

SMILES	hERG rescue	KCNQ1 pot	KCNK9 block	KCNQ1 inh	KCC2 mod	KCNK3 inh	KCC2 secondary	KCC2 bumet counter	KCC2 secondary2	HEK counter1	KCC2 ouabain	HEK293 Tl flux2	KCNK9 block conf	Kir21 sel	HEK293 Tl ctr
CCCCOc1cccc(C(=O)NC(=S)Nc2cccc(C(F)(F)F)c2)c1	-5	i	i	i	6.5*	i	0.0075	0.016*	?	0.02*	0.027*	0.016*	i	i	i
CC(=O)c1ccc(NC(=O)c2ccc3nc(C)sc3c2)cc1	-5	i	i	i	·	i	·	·	·	·	·	·	·	·	·
O=C(O)c1ccc(CSc2nc(-c3ccccc3)cc(C(F)(F)F)n2)cc1	-6	i	i	i	-2	i	·	·	·	·	·	·	i	i	i
CSc1ccc(C2c3[nH]c4ccccc4c3CCN2C(=O)c2cc(C)n(C)n2)cc1 (stereo not drawn)	-26	i	i	i	-0.36	·	·	·	·	·	·	·	·	·	·
O=C(c1ccc(Cl)c(S(=O)(=O)N2CCCC2)c1)N1CCN(Cc2ccccc2)CC1	·	·	·	·	·	i	·	·	·	·	·	·	·	·	·
Cc1nn(C(C)C(=O)NCCCN2CCCCCC2)c(=O)c2cc3sccc3n12 (stereo not drawn)	-5	i	i	i	·	i	·	·	·	·	·	·	·	·	·
Cc1oc(-c2cccs2)nc1CN1CCC(c2ccccc2)CC1	-11	i	i	i	0.68	i	·	·	·	·	·	·	i	i	i
O=C(Cn1c(=O)oc2ccccc21)Nc1ccc(Br)cc1	-1	i	i	i	·	i	·	·	·	·	·	·	·	·	·
COc1ccc(-c2noc(CN3CCN(c4ccccc4F)CC3)n2)cc1OC	-8	i	i	i	-0.00079	i	·	·	·	·	·	·	i	i	i
Cc1ccccc1Cn1nc(C)c(NC(=O)c2noc3c2CCc2ccccc2-3)c1C	-12	i	i	i	-3.8*	i	0.0085	0.0068	0.033	0.0081	0.019	0.011	i	i	i
Cc1noc(C)c1C(=O)Nc1ccccc1C(=O)NCCc1ccccc1	-4	i	i	i	·	i	·	·	·	·	·	·	·	·	·
N#C/C(=C/c1ccc(N2CCCCCC2)o1)c1ccc(F)cc1	-14	i	-9.3*	i	·	-11*	0.015	?	0.028	?	0.013*	0.0094	58%*	i	70%*
O=C(/C=C/c1ccc([N+](=O)[O-])cc1)c1ccco1	-6	i	i	i	·	i	·	·	·	·	·	·	·	·	·
Cc1cccc(NC(=S)N/N=C2/CCCCc3ccccc32)c1	5.8*	i	i	i	7.9*	i	0.0086	0.036*	0.046*	0.042*	0.037*	0.024*	i	i	i
Cc1cc(C(=O)N2CCCC(N3CCN(c4ccc(F)cc4)CC3)C2)c(C)o1 (stereo not drawn)	-4	i	i	i	·	i	·	·	·	·	·	·	·	·	·
Cc1ccnc(N2CCN(C(=O)CSc3nc4ccccc4nc3N3CCC(C)CC3)CC2)c1	-14	i	i	i	4.8*	i	0.0056	0.0087*	0.034	0.0094*	?	?	i	i	i
Cc1cc(C)cc(NC(=S)NCc2cccnc2)c1	-7	i	i	i	0.48	i	·	·	·	·	·	·	·	·	·
N#Cc1nc(Cc2cccc3ccccc23)oc1NCc1ccco1	-11	i	-11*	i	·	i	?	0.0049	?	?	0.014*	0.011	40%*	i	38%*
Cn1c(SCc2ccccc2Cl)nc2ccccc21	-10	i	-8.4*	i	-4.3*	i	?	?	0.024*	0.0072	0.014*	0.01	66%*	i	i
Cc1ccccc1C(=O)NC(=S)NCCC1=CCCCC1	-8	i	i	i	4.4*	i	0.011	0.016*	0.034	0.026*	0.027*	?	i	i	i
O=c1cc(-c2ccccc2)nc2c(-c3ccccc3)c(C(F)(F)F)[nH]n12	54*	13*	i	i	3.8*	i	0.0099	0.014*	0.033	0.011*	0.022	0.0091	i	i	i
CN(Cc1ccccc1)C(=O)CSc1nc2ccccc2c(=O)n1Cc1ccco1	-19	i	i	i	-3.5*	i	0.0072	0.0031*	0.026*	0.0058*	0.015*	?	i	i	i
COC(=O)c1c(NS(=O)(=O)c2ccc3ccccc3c2)sc2c1CCCC2	17*	33*	i	i	27*	i	0.0071	0.065*	0.058*	0.057*	0.057*	0.039*	i	i	i
Cc1cnc(CN(C)Cc2c(C(=O)N3CCCCCCC3)nc3ccc(Cl)cn23)[nH]1	-16	i	i	i	·	i	·	·	·	·	·	·	·	·	·
Cc1ccc(-c2nn(-c3ccccc3)cc2/C=N/n2c(-c3cccs3)n[nH]c2=S)cc1	-8	i	i	i	4.6*	i	0.011	0.0094*	0.03	0.018*	0.021	0.012	i	i	i

Screening data from PubChem.
